Hits are enriched below; roughly 3.5% of the tested compounds scored in any of these assays.
RGS4 block = inhibitors of human RGS4; HEK293 M3R/RGS4 inducible, Fluo-4 calcium flux; stronger effect = higher value; triggered by carbachol at its EC20; AID 463165; P49798; B-score at 10 µM; 310,000 tested, 0.45% active;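 active means B-score, a plate-corrected calcium signal, over three deviations above library mean, with baseline fluorescence within five deviations of library mean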;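 further: RGS4 expression induced by doxycycline in cells with stable M3 receptor; B-score is computed from the integrated fluorescence ratio over baseline after carbachol; higher B-score means a larger calcium signal and so more RGS4 inhibition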
Target sequence (P49798 whole entry, looked up): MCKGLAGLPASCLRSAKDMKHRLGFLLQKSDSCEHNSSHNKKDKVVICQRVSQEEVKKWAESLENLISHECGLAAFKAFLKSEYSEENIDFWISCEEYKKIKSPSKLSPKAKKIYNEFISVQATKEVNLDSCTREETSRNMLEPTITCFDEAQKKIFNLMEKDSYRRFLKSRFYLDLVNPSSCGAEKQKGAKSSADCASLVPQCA
MrgX1 ag = activates human MrgX1 receptor signaling; Q96LB2; MrgX1-HEK293 cells, Fluo-4 calcium fluorescence, agonist mode; stronger effect = higher value; B-score at 10 µM; 310,000 tested, 0.44% active; AID 588627;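 active means calcium response B-score plate-corrected fluorescence ratio at least 3 library SD, with starting fluorescence B-score inside 5 SD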
Target sequence (Q96LB2 whole entry, looked up): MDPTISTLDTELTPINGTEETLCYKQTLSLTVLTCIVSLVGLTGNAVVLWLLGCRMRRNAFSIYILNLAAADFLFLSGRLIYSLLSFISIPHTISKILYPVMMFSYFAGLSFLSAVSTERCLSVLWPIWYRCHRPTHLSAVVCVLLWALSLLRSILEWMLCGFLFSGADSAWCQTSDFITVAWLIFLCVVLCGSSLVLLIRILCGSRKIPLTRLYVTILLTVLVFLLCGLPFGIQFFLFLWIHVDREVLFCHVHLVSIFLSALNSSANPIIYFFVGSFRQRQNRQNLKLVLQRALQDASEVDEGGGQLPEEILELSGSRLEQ
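times = overnight plating, then 30 min 37 °C plus 30 min room-temperature dye loading | assay system = stable human MrgX1 HEK293 cell line | input = fifteen thousand cells per well | signal = kinetic calcium dye fluorescence, Fluo-4 NW | dosing = compound delivered in addition one of three | read-out = B-scored fluorescence response ratio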
MrgX1 PAM = human MrgX1 positive allosteric modulation, primary screen; Q96LB2; MrgX1-HEK293, Fluo-4 calcium flux, FDSS; stronger effect = higher value; B-score at 10 µM; 310,000 tested, 0.63% active;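 active means plate-corrected calcium response at least 3 library SD above typical, normal starting fluorescence, not activating the receptor alone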;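 further: compound read alongside a low EC10 to EC30 dose of BAM8-22 agonist; peak minus trough fluorescence over baseline measured at the second addition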
RGS4 act = RGS4 potentiation or activation | AID 463111 | 310,000 tested, 0.92% active | HEK293 M3R/inducible RGS4, carbachol calcium flux Fluo4; stronger effect = lower value | B-score at 10 µM;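 active means B-score of the integrated calcium signal more than 4 SD below the library mean, with starting fluorescence not abnormally high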;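 further: negative B-score means reduced calcium response which marks RGS4 activation or potentiation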
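Material: Inducible-RGS4 HEK293 cells carrying M3 receptor; also added: carbachol at ECmax as muscarinic agonist stimulus; incubation: compound preincubation 20 min at room temperature before agonist; signal: Fluo4-AM (2 µM) calcium-flux fluorescence, kinetic read; measure: integrated calcium ratio converted to B score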
MrgX1 antagonist = blocks BAM8-22 activation of human MrgX1 receptor. B-score at 10 µM. 310,000 tested, 1.3% active. MRGX1-HEK293 calcium flux, Fluo-4, BAM8-22 antagonism; stronger effect = lower value. AID 588676;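 active means calcium-response B-score plate-corrected more than 3 library SD below zero, starting fluorescence within 5 deviations, no agonist response on first addition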;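 further: peak minus trough fluorescence over baseline after final BAM8-22 challenge near maximal dose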
Starred values were filed as active, the others as inactive.

What do the screens show for `Cc1cccc(-n2cnc3cc([N+](=O)[O-])ccc32)c1`?
RGS4 block: inactive; MrgX1 ag: inactive; MrgX1 PAM: 8.21*; RGS4 act: inactive; MrgX1 antagonist: inactive

How did CCOc1c(OC(C)=O)ccc(/C=C2\N=C(SCC)SC2=O)c1[N+](=O)[O-] do in these assays?
RGS4 block: inactive; MrgX1 ag: inactive; MrgX1 PAM: inactive; RGS4 act: -7.1*; MrgX1 antagonist: inactive

Results for CCCOc1ccccc1C(=O)N1CCNC(=O)C1CC(=O)OC(C)C (configuration not stated) ?
RGS4 block: inactive; MrgX1 ag: inactive; MrgX1 PAM: inactive; RGS4 act: inactive; MrgX1 antagonist: inactive

How did CCN(CC)CCNC(=O)C1(O)c2cc(Br)ccc2NC(=O)N1c1ccccc1 (configuration not stated) do in these assays?
RGS4 block: inactive; MrgX1 ag: inactive; MrgX1 PAM: inactive; RGS4 act: inactive; MrgX1 antagonist: inactive

How did COCCN(Cc1ccccc1)C(=O)c1cc(-c2ccc(OC)c(OC)c2)nc2ccccc12 do in these assays?
RGS4 block: inactive; MrgX1 ag: inactive; MrgX1 PAM: inactive; RGS4 act: -8.73*; MrgX1 antagonist: inactive

Results for O=C(Nc1cc(C(F)(F)F)cc(C(F)(F)F)c1)Nc1cnn(-c2ccc([N+](=O)[O-])cc2)c1C(F)(F)F ?
RGS4 block: inactive; MrgX1 ag: inactive; MrgX1 PAM: inactive; RGS4 act: inactive; MrgX1 antagonist: -6.96*

What do the screens show for `Cc1nn(-c2ccccc2)c(Cl)c1/C=C1\SC(=S)NC1=O`?
RGS4 block: inactive; MrgX1 ag: inactive; MrgX1 PAM: inactive; RGS4 act: inactive; MrgX1 antagonist: -4.89*

How did O=[N+]([O-])c1cc(C(F)(F)F)ccc1NCCOc1ccccc1 do in these assays?
RGS4 block: inactive; MrgX1 ag: inactive; MrgX1 PAM: 9.06*; RGS4 act: inactive; MrgX1 antagonist: inactive

Results for Cc1c(Br)c([N+](=O)[O-])nn1CC(=O)NCc1ccccc1 ?
RGS4 block: inactive; MrgX1 ag: inactive; MrgX1 PAM: inactive; RGS4 act: inactive; MrgX1 antagonist: inactive

How did COc1ccc(N2C(=O)[C@H]3[C@@H](C2=O)C2c4ccccc4C=NN2[C@H]3C(=O)C(C)(C)C)cc1 (some centres not stated) do in these assays?
RGS4 block: inactive; MrgX1 ag: inactive; MrgX1 PAM: inactive; RGS4 act: inactive; MrgX1 antagonist: inactive

Results for CC(C)(C)OC(=O)NCCCC1=CC2=CC(=O)C(C)(OC(=O)C3CCCC3)C(=O)C2=CO1 (configuration not stated) ?
RGS4 block: inactive; MrgX1 ag: inactive; MrgX1 PAM: inactive; RGS4 act: inactive; MrgX1 antagonist: inactive

How did CC1(C)CCCN(C(=O)c2ccc3c(c2NCCO)C(=O)c2ccccc2C3=O)C1 do in these assays?
RGS4 block: inactive; MrgX1 ag: inactive; MrgX1 PAM: 14.6*; RGS4 act: inactive; MrgX1 antagonist: inactive

How did c1ccc(-c2nc(N3CCOCC3)cc(N3CCOCC3)n2)cc1 do in these assays?
RGS4 block: inactive; MrgX1 ag: inactive; MrgX1 PAM: inactive; RGS4 act: inactive; MrgX1 antagonist: inactive

Results for CC(C)C(NC(=O)CN1C(=O)c2ccccc2C1=O)c1ccccc1 (configuration not stated) ?
RGS4 block: inactive; MrgX1 ag: inactive; MrgX1 PAM: inactive; RGS4 act: inactive; MrgX1 antagonist: inactive

How did O=C(O)c1ccccc1NSc1ccccc1[N+](=O)[O-] do in these assays?
RGS4 block: inactive; MrgX1 ag: inactive; MrgX1 PAM: inactive; RGS4 act: inactive; MrgX1 antagonist: inactive

What do the screens show for `COc1cccc(/C=N/Nc2nc(Nc3ccc([N+](=O)[O-])cc3)nc(N3CCCC3)n2)c1O`?
RGS4 block: inactive; MrgX1 ag: inactive; MrgX1 PAM: inactive; RGS4 act: -9.22*; MrgX1 antagonist: inactive

Results for Cc1nc(N2CCN(c3ccccn3)CC2)c2c(C)c(C(=O)N3CCN(c4cccc(Cl)c4)CC3)sc2n1 ?
RGS4 block: inactive; MrgX1 ag: inactive; MrgX1 PAM: inactive; RGS4 act: -7.08*; MrgX1 antagonist: inactive

Results for COc1ccc(OC)c(-c2cc(C(=O)Nc3ccc(F)cc3F)no2)c1 ?
RGS4 block: inactive; MrgX1 ag: inactive; MrgX1 PAM: inactive; RGS4 act: inactive; MrgX1 antagonist: inactive

How did CC1CCN(C(=O)COC(=O)Cc2ccc(Br)cc2)CC1 do in these assays?
RGS4 block: inactive; MrgX1 ag: inactive; MrgX1 PAM: inactive; RGS4 act: inactive; MrgX1 antagonist: inactive

What do the screens show for `COc1ccc(C2Nc3ccccc3C(=O)N2c2ccc(C)cc2)cc1Cn1nnc2ccccc21` (configuration not stated)?
RGS4 block: inactive; MrgX1 ag: inactive; MrgX1 PAM: 23.1*; RGS4 act: inactive; MrgX1 antagonist: inactive

Results for O=C(c1cccc(C(=O)N(c2ccccn2)C2CCCCC2)c1)N(c1ccccn1)C1CCCCC1 ?
RGS4 block: inactive; MrgX1 ag: inactive; MrgX1 PAM: inactive; RGS4 act: inactive; MrgX1 antagonist: -6.78*

How did CC(=O)Nc1sc(C)c(C)c1C(=O)OCC(=O)N(CC(C)C)c1c(N)n(Cc2ccccc2)c(=O)[nH]c1=O do in these assays?
RGS4 block: inactive; MrgX1 ag: inactive; MrgX1 PAM: inactive; RGS4 act: -7.75*; MrgX1 antagonist: inactive

What do the screens show for `CC(C)c1cc(=O)oc2c3c4c(cc12)CCCN4CCC3`?
RGS4 block: inactive; MrgX1 ag: inactive; MrgX1 PAM: inactive; RGS4 act: inactive; MrgX1 antagonist: inactive

How did CC(C)Oc1ccc(-c2nn(-c3ccccc3)cc2/C=c2\sc3ncnn3c2=O)cc1 do in these assays?
MrgX1 ag: 47.2*; MrgX1 PAM: inactive; MrgX1 antagonist: inactive

How did O=C1c2ccccc2NC(c2ccc(-c3ccc(Br)cc3)o2)N1O (configuration not stated) do in these assays?
RGS4 block: inactive; MrgX1 ag: inactive; MrgX1 PAM: inactive; RGS4 act: inactive; MrgX1 antagonist: inactive

What do the screens show for `C#CC(C)(CC)NC(=O)c1cc2nc(C3CC3)cc(C(F)(F)F)n2n1` (configuration not stated)?
RGS4 block: inactive; MrgX1 ag: inactive; MrgX1 PAM: inactive; RGS4 act: inactive; MrgX1 antagonist: inactive

Results for COc1ccc(CCNC(=O)c2cccnc2Cl)cc1OC ?
RGS4 block: inactive; MrgX1 ag: inactive; MrgX1 PAM: inactive; RGS4 act: inactive; MrgX1 antagonist: inactive

How did Cc1ccc(NC(=O)CN(C)C(=O)c2ccc(NC(=O)CC3SC(N4CCCC4)=NC3=O)cc2)cc1 (configuration not stated) do in these assays?
RGS4 block: inactive; MrgX1 ag: inactive; MrgX1 PAM: inactive; RGS4 act: inactive; MrgX1 antagonist: -9.62*

Results for O=C(N/N=C/c1ccc(Cl)c([N+](=O)[O-])c1)c1cnccn1 ?
RGS4 block: inactive; MrgX1 ag: inactive; MrgX1 PAM: inactive; RGS4 act: inactive; MrgX1 antagonist: -4.67*

Results for CN(C)c1cc[n+](CC(=O)N2c3ccccc3Sc3ccccc32)cc1 ?
RGS4 block: inactive; MrgX1 ag: inactive; MrgX1 PAM: inactive; RGS4 act: -8.07*; MrgX1 antagonist: inactive

Compound activity (PubChem)
